Source: PubChem
TCR CD3 inh: blocks the human TCR-CD3 interaction; TAMRA-labeled TCR probe fluorescence, biochemical; inhibition, % at 9.4 µM; hit rate 0.37% among 360,000; AID 651800;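 also: recombinant mutant TCR 2C K166C tagged with TAMRA read by polarization; 0% = receptor in buffer alone and 100% = receptor with positive control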
SIAE inh: blocks human sialic acid acetylesterase. hit rate 0.69% among 370,000. SIAE FP-Rh probe binding, fluorescence polarization. inhibition, % at 9.66 µM;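 active = inhibition above a cutoff: mean of compounds within the control limits plus 3 SD of those, cut at about 17% in these data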;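 also: 0% = plate median of compound wells and 100% = probe without SIAE protein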
mABHD4 FP: ABHD4 (mouse) inhibition, primary FP screen. purified mABHD4, FP-Rh probe fluorescence polarization. AID 720543. hit rate 0.54% among 370,000. Q8VD66. inhibition, % at 8.92 µM;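 active = inhibition exceeding the mean over every tested compound plus 3 SD, cut at about 30% in these data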;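 also: 0% = plate median of compound wells and 100% = S159A mutant with DMSO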
Target sequence (Q8VD66 whole entry, looked up): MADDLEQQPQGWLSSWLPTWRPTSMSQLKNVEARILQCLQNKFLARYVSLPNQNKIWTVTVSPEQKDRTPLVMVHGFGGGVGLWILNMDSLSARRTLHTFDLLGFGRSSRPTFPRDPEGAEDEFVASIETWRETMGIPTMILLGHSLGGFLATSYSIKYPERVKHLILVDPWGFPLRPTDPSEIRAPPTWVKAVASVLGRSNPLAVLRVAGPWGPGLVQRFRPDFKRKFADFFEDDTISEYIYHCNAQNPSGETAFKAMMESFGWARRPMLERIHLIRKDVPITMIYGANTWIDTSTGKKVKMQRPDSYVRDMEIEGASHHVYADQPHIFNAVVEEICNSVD
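Assay system: Wild-type mouse ABHD4 protein | Medium: HEPES pH 7.0 buffer, 150 mM NaCl, 0.01% Pluronic F-127 | Incubation: Enzyme–compound pre-incubation 45 min, then probe 60 min, both 25 °C | Technique: Fluorescence polarization with parallel and perpendicular emission, 525/598 nm | Evaluation: % inhibition of FP-Rh probe binding versus controls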
HTRA1 inhibitor: HTRA1 (human) protease inhibition; Q92743; hit rate 0.5% among 340,000; recombinant HTRA1, FP-rhodamine activity-based probe, fluorescence polarization; inhibition, % at 5.96 µM; in the data active = inhibition above about 36%;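 also: 0% = enzyme with DMSO and 100% = wells lacking enzyme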
Fam108B counter: blocks mouse Fam108B hydrolase in RBBP9 counter-screen. recombinant Fam108B, FP-Rh probe fluorescence polarization. inhibition, % at 9.51 µM. hit rate 0.33% among 300,000. AID 1947;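 active = inhibition above the screen mean inhibition plus 3 SD, computed separately per campaign, cut at about 18% in these data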;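 also: inhibitors lower polarization as less probe binds the enzyme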
PME-1 primary: blocks human protein phosphatase methylesterase 1. Q9Y570. recombinant PME-1, FP-Rh probe fluorescence polarization. inhibition, % at 5.9 µM. hit rate 0.53% among 320,000. AID 2130;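 active = inhibition above the campaign mean of all compounds plus 3 SD, cut at about 26% in these data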;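 also: competitive labeling of PME-1 active site by serine hydrolase directed probe; 0% = PME-1 with DMSO and 100% = wells lacking PME-1 enzyme; inhibitors block probe labeling so polarization falls and inhibition rises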
Target sequence (Q9Y570 whole entry, looked up): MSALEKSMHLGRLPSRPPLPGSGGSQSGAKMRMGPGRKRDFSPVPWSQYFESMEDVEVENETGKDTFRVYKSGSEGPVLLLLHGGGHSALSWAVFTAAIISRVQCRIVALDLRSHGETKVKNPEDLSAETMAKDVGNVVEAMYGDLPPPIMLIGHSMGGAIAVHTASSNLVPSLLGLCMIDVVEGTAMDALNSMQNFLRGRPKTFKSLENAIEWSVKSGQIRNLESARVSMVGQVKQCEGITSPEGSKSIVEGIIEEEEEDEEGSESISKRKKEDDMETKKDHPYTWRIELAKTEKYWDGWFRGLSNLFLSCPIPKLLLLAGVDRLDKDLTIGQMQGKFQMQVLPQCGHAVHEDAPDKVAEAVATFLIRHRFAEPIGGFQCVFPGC
Fam108b inh conf: confirmation of mouse Fam108b serine hydrolase inhibitors; inhibition, % at 9.51 µM; shares compounds with Fam108B counter; recombinant Fam108b, FP-Rh probe fluorescence polarization; hit rate 44% among 930;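 active = inhibition above a limit from the primary screen, the mean over all compounds plus 3 SD, cut at about 19% in these data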;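 also: 0% = median of active Fam108b wells and 100% = catalytically dead S170A mutant; inhibitors free the probe so polarization falls as inhibition rises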
Fam108b inh: inhibits mouse Fam108b in gel-based ABPP | inhibition, % at 20 µM | shares compounds with Fam108B counter | hit rate 44% among 260 | AID 588649 | recombinant Fam108b, fluorophosphonate probe; in the data active = inhibition above about 40%
HTRA1 conf: confirmation of human HTRA1 inhibitors. shares compounds with HTRA1 inhibitor. recombinant HTRA1, FP-rhodamine activity-based probe, fluorescence polarization. inhibition, % at 5.96 µM. hit rate 66% among 1,600;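 active = mean inhibition over three repeats above a set limit taken from the earlier primary screen, cut at about 37% in these data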;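 also: 0% = HTRA1 with DMSO and 100% = wells lacking HTRA1; inhibitors block probe binding so polarization drops and inhibition rises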
BSA TAMRA ctr: counter-screen for TCR-CD3 interaction inhibitors: BSA probe; inhibition, % at 9.4 µM; shares compounds with TCR CD3 inh; TAMRA-labeled BSA probe fluorescence counterscreen; hit rate 10% among 1,200; in the data active = inhibition above about 23%;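 also: 0% = buffer low control and 100% = reference high control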
TCR-CD3 conf: TCR-CD3 interaction inhibition, confirmation | shares compounds with TCR CD3 inh | hit rate 48% among 1,200 | inhibition, % at 9.4 µM | TAMRA-labeled TCR probe fluorescence binding assay
ABHD4 confirm: ABHD4 (mouse) inhibition, FP confirmation | purified mABHD4, FP-Rh probe fluorescence polarization | inhibition, % at 8.92 µM | hit rate 55% among 1,800 | shares compounds with mABHD4 FP | AID 720658;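 active = mean inhibition across replicates above the hit cutoff set in the primary screen, cut at about 30% in these data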;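 also: 0% = wild-type ABHD4 with DMSO and 100% = catalytically dead S159A mutant with DMSO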
* hit, by the source's call; / = no result given; + = active, no number. A selection: hits, their analogues and other compounds. The true share with any hit is near 1.8%. Rule as the data show it, unless noted: active = inhibition above about 19%; inactive = the rest.

SMILES	TCR CD3 inh	SIAE inh	mABHD4 FP	HTRA1 inhibitor	Fam108B counter	PME-1 primary	Fam108b inh conf	ABHD4 confirm	others
Nc1nc(-c2c[nH]c3ccccc23)cs1	-19	3	9	16	-4	-2	/	/
N#CCC(=O)Nc1ccc(C(=O)OCC(=O)Nc2ccccc2-c2ccccc2)cc1	7	0	-5	/	-9	0	/	/
O=C(O)CCCN1C(=O)/C(=C/C=C/c2ccco2)SC1=S	9	8	43*	26	50*	-39	11	10
CCOC(=O)C1=C(C)N=c2s/c(=C\c3ccc(O)c([N+](=O)[O-])c3)c(=O)n2C1c1ccccc1OC (configuration not stated)	-6	4	37*	21	28*	6	45*	63*
CN(C)S(=O)(=O)c1cccc(NC(=O)COC(=O)c2cc(-c3cccc(Br)c3)nc3ccccc23)c1	83*	0	-8	-12	31*	5	60*	/	Fam108b inh=90*;BSA TAMRA ctr=21;TCR-CD3 conf=56*
O=C(NN1C(=O)/C(=C/C=C/c2ccco2)SC1=S)c1ccccc1O	0	10	31*	40*	44*	-33	25*	-26	HTRA1 conf=19
O=S1(=O)c2ccc(N3CCC[C@@H]3CO)cc2O[C@H]2CCN1C2	/	7	7	/	/	/	/	/
O=C(NCc1ccccc1)c1ccc2nc(-c3ccco3)c(-c3ccco3)nc2c1	22*	34*	54*	63*	19*	16	18	38*	HTRA1 conf=22;BSA TAMRA ctr=-10;TCR-CD3 conf=24*
O=c1cc(CSc2ccc(Cl)cc2)[nH]c2[nH]n(-c3ccccc3)c(=O)c12	10	14	47*	20	19*	10	-2	26
O=C1NN(c2ccc(Br)cc2)C(=O)/C1=C\c1ccc(O)cc1O	-4	7	25	6	12	11	/	/
COc1ccc2nc(-n3c(O)c(C4=c5ccccc5=NC4=O)[nH]c3=S)sc2c1	0	3	52*	30	37*	54*	36*	169*	Fam108b inh=0
O=C(Nc1ccc(-c2n[nH]c(=S)o2)cc1)c1ccccc1	-4	-4	4	2	-1	1	/	/
CC(C)C(=O)N1CCC(Oc2cccnc2)CC1	/	4	4	/	/	/	/	/
Cc1nc2ccc(-c3nc4ccc(N)cc4[nH]3)cc2[nH]1	-13	6	8	6	3	5	/	/
COc1ccc(S(=O)(=O)Nc2ccc(Cc3ccncc3)cc2)cc1OC	11	1	1	-1	4	15	/	/
Cc1ccccc1NC1=C/C(=N\S(=O)(=O)c2ccc(C(=O)O)cc2)c2ccccc2C1=O	4	4	63*	26	54*	36*	89*	65*	Fam108b inh=30
Cc1ccc2nc(/C(C#N)=C/c3ccc(O)c(O)c3)[nH]c2c1	11	16	55*	67*	31*	29*	17	52*	HTRA1 conf=92*
Cc1ccccc1NC(=O)CC(=O)Nc1ccccc1C	-4	1	7	-5	1	2	/	/
O=C(N/N=C/c1ccc(O)cc1O)c1ccc(CN2C(=O)c3cccc4cccc2c34)cc1	27*	-15	-95	38*	38*	-36	28*	/	HTRA1 conf=32;BSA TAMRA ctr=-35;TCR-CD3 conf=30*
O=[N+]([O-])c1ccc(O)c(/C=N/NC(=S)Nc2ccc(Cl)cc2Cl)c1	23*	14	35*	32	43*	10	48*	27	BSA TAMRA ctr=-2;TCR-CD3 conf=33*
CCOC(=O)C1=C(SCC)c2cc3c(n2C1=O)CCCC3	-3	0	36*	35	23*	8	14	75*
O=[N+]([O-])c1cc(Br)c(O)c(C=NNc2nnnn2-c2cccc3ccccc23)c1	/	/	/	/	/	/	/	/	Fam108b inh=0
Cc1ccccc1C(=O)Nc1ccccc1	3	2	-1	0	0	-1	/	/
O=C(c1cc(O)c(O)c([N+](=O)[O-])c1)c1ccccc1F	-2	14	37*	48*	49*	12	91*	32*	Fam108b inh=0;HTRA1 conf=63*
O=C(COc1cc2oc(=O)c3c(c2cc1Cl)CCCC3)N1C[C@H]2C[C@@H](C1)c1cccc(=O)n1C2	2	-7	-7	-6	-2	4	/	/
SMILES	TCR CD3 inh	SIAE inh	mABHD4 FP	HTRA1 inhibitor	Fam108B counter	PME-1 primary	Fam108b inh conf	ABHD4 confirm	others
CC(=O)N1CCN(c2ccc(NCc3ccc(C)s3)cc2)CC1	-3	17	22	24	1	-2	/	/
O=c1c(O)c(-c2cc(O)c(O)c(O)c2)oc2cc(O)cc(O)c12	29*	56*	42*	17	31*	19	-27	48*	BSA TAMRA ctr=-9;TCR-CD3 conf=45*
O=C(O)CC(C(=O)O)N1C(=O)/C(=C/c2ccc(-c3nc4ccccc4s3)o2)SC1=S (configuration not stated)	22*	4	38*	15	32*	-17	-11	/	BSA TAMRA ctr=-15;TCR-CD3 conf=26*
Cc1cc2nc3ccc(=[N+](C)C)cc-3sc2cc1N	/	/	/	28	/	/	/	/
CCN1C(=O)[C@@H]2[C@@H]3CN(S(=O)(=O)c4ccc(C)cc4)[C@@H](c4ccccc4)[C@@H]3C(=O)C[C@@H]2C1=O	1	2	2	/	/	/	/	/
O=C(NNc1nc2cc3c(cc2s1)OCO3)c1ccc(F)cc1	-2	9	23	16	1	0	/	/
COc1ccc2noc3c2c1C(=O)c1ccccc1-3	22*	18*	54*	63*	20*	26*	23*	29	HTRA1 conf=45*;BSA TAMRA ctr=44*;TCR-CD3 conf=29*
Cc1nc(C)c(-c2csc(Nc3ccc(N)cc3)n2)s1	-3	17	9	34	5	10	/	/
